p97 inhibitor: blocks human p97 ATPase activity; P55072; recombinant p97 ATPase, Kinase-Glo ATP luminescence, 3 h; inhibition, % at 8 µM; actives 0.42% (n = 220,000); AID 1481; in the data active = inhibition above about 15%;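 also: 0% = DMSO vehicle and 100% = wells lacking enzyme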
Target sequence (P55072 whole entry, looked up): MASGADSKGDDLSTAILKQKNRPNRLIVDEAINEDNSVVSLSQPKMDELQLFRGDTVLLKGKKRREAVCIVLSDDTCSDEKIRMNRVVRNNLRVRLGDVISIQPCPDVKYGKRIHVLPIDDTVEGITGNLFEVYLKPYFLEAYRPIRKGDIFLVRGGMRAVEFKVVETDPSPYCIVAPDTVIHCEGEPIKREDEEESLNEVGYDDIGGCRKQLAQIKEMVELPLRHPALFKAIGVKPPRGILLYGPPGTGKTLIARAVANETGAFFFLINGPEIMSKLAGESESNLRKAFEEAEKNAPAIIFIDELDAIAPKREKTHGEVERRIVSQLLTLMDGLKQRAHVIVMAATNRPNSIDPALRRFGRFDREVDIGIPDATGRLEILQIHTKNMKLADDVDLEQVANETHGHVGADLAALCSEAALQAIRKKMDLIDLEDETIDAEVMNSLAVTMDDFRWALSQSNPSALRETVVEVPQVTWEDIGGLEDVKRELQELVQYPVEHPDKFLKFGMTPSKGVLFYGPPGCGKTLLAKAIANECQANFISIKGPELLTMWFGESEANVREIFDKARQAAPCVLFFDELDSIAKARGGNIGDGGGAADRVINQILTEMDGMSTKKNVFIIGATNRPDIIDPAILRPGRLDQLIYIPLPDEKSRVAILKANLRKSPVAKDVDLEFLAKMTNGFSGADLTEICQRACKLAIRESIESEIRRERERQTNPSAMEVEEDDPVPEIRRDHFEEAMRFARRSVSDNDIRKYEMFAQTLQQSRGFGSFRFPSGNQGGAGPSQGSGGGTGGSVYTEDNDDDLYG
NF-kB neuron act: raises NF-kB expression in human neuronal cells; NF-kB reporter expression; stronger effect = higher value; fold change at 12.5 µM; actives 1.6% (n = 190,000); in the data active = fold change above about 3.3
MDM2 E3 inh: inhibitors of human Mdm2 E3 ubiquitin ligase | signal enhancement, % at 5 µM | AID 1230 | cell-based MDM2 ubiquitination luciferase reporter, 2 h; 0 = plate control, 100 = twice control, blank-subtracted | actives 0.11% (n = 210,000) | Q00987;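 active = signal enhancement of 30% or more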;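 also: luminescence tracks abundance of the self-degrading MDM2-luciferase fusion protein; higher signal means inhibition of MDM2 E3 ligase activity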
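Test system: mammalian cells stably expressing self-ubiquitinating, self-degrading MDM2 E3–luciferase fusion; Amount: 2000 cells in each well; Medium: DMEM; Schedule: 4 h settle plus 2 h compound, 37 °C; Technique: SteadyLite luciferase luminescence after 15 min room-temperature reagent incubation; Benchmarks: plate control and blank wells.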
APP 5'UTR act: activates APP 5'UTR luciferase reporter; actives 1% (n = 190,000); SH-SY5Y APP 5'UTR luciferase reporter, luminescence; zero percent = DMSO vehicle wells; activation, % at 2 µM;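 active = activation above a set limit, based on mean plus 3 SD of controls, cut at about 140% in these data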
Wee1 stabilizer: human Wee1 degradation inhibition, primary screen; reporter increase, % at 5 µM; HeLa Luc-Wee1K328M stability, luciferase luminescence; 100% = proteasome inhibitor MG132 effect; actives 1.2% (n = 220,000);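 active = activation above the mean of all tested compounds plus 3 SD, set per screening run, cut at about 8.8% in these data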;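 also: cells exposed to compound for 20 h before luminescence read; 0% = DMSO alone and 100% = MG132 at 30 µM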
STAT1 activator: STAT1 signaling activation | NIH 3T3 STAT1-luciferase reporter, IFN-gamma, luminescence; 100% = IFN-gamma alone, no compound | activation (% of control), % at 5.5 µM | actives 2.6% (n = 200,000);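 active = activation above the screen-wide mean activation plus 3 SD, cut at about 130% in these data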;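 also: raw ratio to IFN-gamma control signal so 100% means no change and 0% no light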
p97 confirm: confirmation of human p97 ATPase inhibitors; recombinant p97 ATPase, Kinase-Glo ATP luminescence; actives 44% (n = 760); inhibition, % at 8 µM; shares compounds with p97 inhibitor; AID 1517;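 active = percent inhibition of p97 ATPase above a set limit, the primary screen's mean plus 3 SD, cut at about 15% in these data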;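 also: 0% = DMSO wells and 100% = wells lacking p97 protein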
Starred values were filed as active, the others as inactive; . = no result given. An excerpt weighted towards active compounds, which were near 4.6% of everything screened.

SMILES | p97 inhibitor | NF-kB neuron act | MDM2 E3 inh | APP 5'UTR act | Wee1 stabilizer | STAT1 activator | p97 confirm
C(=N\Nc1nc(N2CCOCC2)nc(N2CCOCC2)n1)/c1ccco1 | 18.0* | 1.15 | -12.3 | 27.2 | -0.3 | 99.2 | 8.9
N#CC1=C(N)NC(=S)C(C(N)=O)C1c1ccccc1F (centres undefined) | 15.7* | . | -18.4 | . | 1.6 | . | 6.2
COc1cc(OC)cc(C(=O)NNC(=O)CCc2ccccc2)c1 | 2.7 | 2.56 | -17.4 | -29.4 | 1.1 | 97.0 | .
Cc1nc2cc(-c3ccsc3-n3c(C)ccc3C)[nH]n2c(=O)c1Cl | 29.8* | 1.34 | -10.5 | -1.9 | -0.3 | 107.9 | 10.1
O=C(Nc1sc2c(c1C(=O)O)CCCCC2)c1ccco1 | 0.4 | 1.86 | -26.4 | 79.3 | 7.8 | 121.5 | .
C=CCNC(=S)Nc1ccc2nsnc2c1 | 28.6* | 1 | 2.4 | -10.7 | -5.2 | 94.9 | 1.0
CN(C)S(=O)(=O)c1cccc(NC(=O)c2cc(-c3cccs3)nn2-c2ccccc2)c1 | 25.9* | 1 | . | -1.4 | -0.5 | 98.7 | 5.5
COc1ccc(/C=C2\CCc3c2nc2ccccc2c3C(=O)O)cc1OC | 5.4 | . | -63.5 | . | 5.8 | . | .
OC1CCN(c2c3c(nc4cc(-c5cccc(F)c5)nn24)CCCC3)CC1 | 3.8 | 0.68 | -12.6 | -4.9 | 1.9 | 118.3 | .
O=C(COc1ccc2c(c1)CCC2)NCc1ccc(Cl)cc1 | -5.0 | 1.13 | -13.6 | -3.9 | -1.9 | 93.4 | .
O=c1[nH]c(/C(Cl)=C/c2c(F)cccc2Cl)nc2cc(Cl)ccc12 | 28.0* | 1.04 | -12.8 | 19.9 | 0.0 | 87.2 | 35.0*
CCCC(=O)N1CCN(c2ccc([N+](=O)[O-])c(NC(C)c3ccccc3)c2)CC1 (centres undefined) | -0.6 | 0.59 | -13.4 | 6.3 | -1.5 | 90.8 | .
CCNC(=O)CN1C(=O)NC(CCc2ccccc2)C1=O (centres undefined) | 0.2 | 1.09 | -20.6 | 17.8 | 2.2 | 97.5 | .
N#C/C(=C/Nc1ccccc1)c1ccsc1 | 4.1 | 1.23 | -12.0 | 15.5 | -1.6 | 98.6 | .
S=C(Nc1ccc2nsnc2c1)NC1CCCCC1 | 15.2* | 1.99 | -33.6 | 14.8 | 1.6 | 122.3 | 6.4
O=C1NCCCCC1NC1CC(=O)N(c2ccccc2)C1=O (centres undefined) | 16.9* | 0.78 | -12.9 | -11.8 | 2.7 | 105.0 | 9.2
COc1ccc(NC(=S)Nc2ccc3nsnc3c2)cc1 | 37.6* | 1.15 | 2.1 | -2.6 | -0.3 | 106.8 | 18.5*
Clc1nc2c(-c3ccccc3)nnn2c2ccccc12 | 16.7* | . | -7.8 | . | -1.8 | . | 25.5*
CCOc1ccccc1-n1nnnc1SCC(=O)NCc1ccco1 | 1.1 | 1.09 | -8.1 | 5.7 | -2.3 | 99.1 | .
COc1ccc(-c2c(-c3ccc(O)cc3O)n[nH]c2C)cc1OC | 0.8 | 1.14 | -19.6 | -2.1 | 4.4 | 102.4 | .
CCOC(=O)c1sc2nc(C)cc(-c3ccccc3)c2c1N | 3.0 | 1.11 | -1.3 | -6.2 | -2.4 | 93.6 | .
CC1=NN(c2ccc(Cl)cc2)C(=O)C1C(c1ccccc1O)c1c(C)[nH]n(-c2ccc(Cl)cc2)c1=O (centres undefined) | 32.3* | 1.07 | -4.6 | -4.4 | 0.9 | 95.7 | 7.7
COc1ccccc1-c1cc(C(F)(F)F)n2ncc(S(=O)(=O)c3ccccc3)c2n1 | 0.3 | 1.12 | -4.7 | 4.4 | -0.3 | 102.8 | .
COCC(C)NCC(=O)NC(C)CCc1ccccc1 (centres undefined) | 5.1 | 0.98 | . | -16.1 | -0.1 | 103.7 | .
Nc1ccc(C(=O)OCc2nc3cc4ccccc4cc3[nH]2)cc1 | 4.7 | 1.53 | -14.2 | -3.7 | 1.2 | 113.6 | .
CCCCC(=O)Nc1ccc(C(=O)NNC(=O)c2ccc(C)c(Br)c2)cc1 | 4.2 | 1.2 | -9.5 | -18.9 | -2.0 | 95.0 | .
COC(=O)C(=O)/C=C(\O)c1c(C)cc(C)cc1C | 3.1 | . | 2.1 | . | 0.1 | . | .
CCOc1c2ccc(C(=O)NCc3ccc4c(c3)OCO4)cc2nn1CCOC | 3.5 | 1.17 | -11.5 | 3.3 | -1.6 | 100.0 | .
